Data: article PMC9273292 (Journal of Ethnopharmacology, 2022)

Experiments:
CCK-8 cytotoxicity assay = assay type: cell-based; conditions: human, HRT-18 cells
Method in brief: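 Viability of HRT-18 cells is read by CCK-8 per the kit protocol. Cells are kept in RPMI 1640 with 10% FBS, sodium pyruvate, NEAA and 0.025M HEPES at 37 °C, 5% CO2. Run in triplicate. CC50 comes from a four-parameter log(inhibitor) vs response fit of mean values.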

HCoV-OC43 [1] = assay: Cytopathic effect; assay type: cell-based, human coronavirus OC43; conditions: 100 TCID50, 72 hpi, two-fold serial dilutions
Method in brief: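 Confluent cell monolayers are infected with 100 TCID50 HCoV-OC43 (titre by Reed-Muench) and given two-fold serial dilutions of test compound. At 72 hpi, CPE (lysis, rounding, vacuolization) is scored by phase-contrast microscopy; absence of CPE is taken as activity. Remdesivir is the positive control.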

HCoV-OC43 [2] = assay: Antibody-based EC50 assay; assay type: cell-based, human coronavirus OC43; conditions: CC50/EC50, HRT-18 cells
Method in brief: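 HRT-18 cells (RPMI 1640, 10% FBS, 37 °C, 5% CO2) infected with HCoV-OC43 and treated with test compound. Viral nucleocapsid is detected with an anti-OC43 nucleocapsid antibody. Run in triplicate. EC50 comes from a four-parameter log(inhibitor) vs response fit of mean values. SI = CC50/EC50.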

HCoV-OC43 [3] = assay: Immunofluorescence analysis of HCoV-OC43 nucleocapsid in infected HRT-18 cells; assay type: cell-based, human coronavirus OC43; conditions: 4 μM, 48 hpi
HCoV-OC43 [4] = assay: Transmission electron microscopy of infected HRT-18 cells; assay type: cell-based, human coronavirus OC43; conditions: 4 μM, 48 hpi
Method in brief: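 HRT-18 monolayers are inoculated with 100 TCID50 HCoV-OC43 for 2 h at 37 °C. Inoculum is then replaced by RPMI 1640 with 2% FBS containing test compound or DMSO. At 48 hpi, virus particles are examined by negative staining under transmission electron microscopy.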

[5] = target: recombinant SARS-CoV-2 PLpro (Severe acute respiratory syndrome coronavirus 2, UniProt P0DTD1); assay: PLpro inhibition assay; assay type: biochemical
[6] = target: SARS-CoV-2 Nsp14N7 methyltransferase (Severe acute respiratory syndrome coronavirus 2, UniProt P0DTD1); assay: Nsp14N7-MTase inhibition assay; assay type: biochemical
Mpro [7] = conditions: cited from earlier work
Mpro [8] = conditions: SARS-CoV-2 model; ref Alhadrami et al., 2021; cited from earlier work

| SMILES | CC50 (CCK-8 cytotoxicity assay) [µM] | inhibition of CPE caused by HCoV-OC43 infection (HCoV-OC43 [1]) | Selective index (SI) (HCoV-OC43 [2]) | fluorescence signal of virus particles (HCoV-OC43 nucleocapsid) (HCoV-OC43 [3]) | viral particles in infected cells under TEM (HCoV-OC43 [4]) | IC50 [5] [µM] | IC50 [6] [µM] | concentration inhibiting Mpro activity by competitive inhibition (Mpro [7]) [µmol/L] | concentration inhibiting Mpro activity (Mpro [8]) [µmol/L] |
| --- | --- | --- | --- | --- | --- | --- | --- | --- | --- |
| C[C@H]1[C@H](C)CC[C@]2(C)CC[C@]3(C)C(=CC[C@@H]4[C@@]5(C)CC[C@H](O)C(C)(C)[C@@H]5CC[C@]43C)[C@H]12 [Compound 2, α-amyrin] | 24 | showed antiviral activity | 6.03 |  |  |  |  |  |  |
| O=C1C[C@@H](c2ccc(O)cc2)Oc2cc(O)cc(O)c21 [Compound 5, naringenin] |  | showed antiviral activity |  |  |  |  |  |  |  |
| C=C(C)[C@@H]1CC[C@]2(C(=O)O)CC[C@]3(C)[C@H](CC[C@@H]4[C@@]5(C)CC[C@H](O)C(C)(C)[C@@H]5CC[C@]43C)[C@@H]12 [Compound 1, betulinic acid] | 19.4 | showed antiviral activity | 8.04 | substantially reduced the fluorescence signal of virus particles | no viral particles were detected | 2.03 | 1.12 | 10 | 14.55 |
| O=c1c(O)c(-c2ccc(O)c(O)c2)oc2cc(O)cc(O)c12 [Compound 11, quercetin] | 34 | showed antiviral activity | 7.29 |  |  |  |  |  |  |
| O=C1C[C@@H](c2ccc(O)c(O)c2)Oc2cc(O)cc(O)c21 [Compound 8, eriodictyol] |  | showed antiviral activity |  |  |  |  |  |  |  |
